Laboratory results: ChEMBL document CHEMBL4014345, “Development of Selective Clk1 and -4 Inhibitors for Cellular Depletion of Cancer-Relevant Proteins” (J Med Chem, 2017)
Activity calls are given as the source filed them. The calls are words filed in the database; no cut-off is given here.

Assays:
[1] = molecular target: T1, Dual specificity protein kinase CLK1/CLK4 (Homo sapiens, UniProt Q9HAZ1+P49759); assay: Inhibition of CLK1/4 in human MDA-MB-231 cells assessed as down regulation of S6 kinase expression at 10 uM after 3 days by Western blot analysis relative to control; format: cell-based
Method in brief: (§1)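 T24 or MDA-MB-231 cells were grown in DMEM to 70% confluency. The medium was replaced with compound diluted in DMEM, and cells were kept 3 days. Total protein was immunoblotted with monoclonal antibodies in 3% BSA/PBS against EGFR, p70S6K α, PARP-1, ERK2, HDAC1, CD44, PCNA and GRP94.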

[2] = system: MDA-MB-231; assay: Down regulation of ERK2 expression in human MDA-MB-231 cells at 2.5 to 20 uM after 3 days by Western blot analysis; format: functional, cell-based; method in brief: as §1
[3] = molecular target: T1, Dual specificity protein kinase CLK1/CLK4; assay: Inhibition of CLK1/4 in human MDA-MB-231 cells assessed as down regulation of EGFR expression at 2.5 uM after 3 days by Western blot analysis relative to control; format: cell-based; method in brief: as §1
[4] = system: MDA-MB-231; assay: Down regulation of PARP1 expression in human MDA-MB-231 cells at 2.5 to 20 uM after 3 days by Western blot analysis; format: functional, cell-based; method in brief: as §1
[5] = molecular target: Dual specificity protein kinase CLK2 (Mus musculus, UniProt O35491); assay: Inhibition of recombinant GST-tagged mouse CLK2 using GRSRSRSRSRSR as substrate after 30 mins in presence of [gamma-32P]-ATP by scintillation counting method
Chain of Dual specificity protein kinase CLK2 (O35491 whole entry): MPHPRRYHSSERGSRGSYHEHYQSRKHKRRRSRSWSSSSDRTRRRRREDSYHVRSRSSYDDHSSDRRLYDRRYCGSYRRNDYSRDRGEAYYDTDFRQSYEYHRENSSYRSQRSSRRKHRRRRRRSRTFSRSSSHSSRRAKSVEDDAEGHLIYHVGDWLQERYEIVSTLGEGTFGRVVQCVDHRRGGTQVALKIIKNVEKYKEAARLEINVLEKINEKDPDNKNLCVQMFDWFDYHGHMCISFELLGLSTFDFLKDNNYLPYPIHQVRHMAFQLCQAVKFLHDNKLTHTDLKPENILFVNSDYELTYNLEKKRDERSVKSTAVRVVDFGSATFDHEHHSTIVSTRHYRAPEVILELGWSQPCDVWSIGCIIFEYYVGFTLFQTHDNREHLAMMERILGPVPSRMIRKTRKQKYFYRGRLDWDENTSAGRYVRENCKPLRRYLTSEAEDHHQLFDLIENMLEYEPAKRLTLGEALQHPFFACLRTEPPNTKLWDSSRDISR

[6] = molecular target: T1, Dual specificity protein kinase CLK1/CLK4; assay: Inhibition of CLK1/4 in human T24 cells assessed as down regulation of EGFR expression at 1.25 uM after 3 days by Western blot analysis relative to control; format: cell-based; method in brief: as §1
[7] = molecular target: T1, Dual specificity protein kinase CLK1/CLK4; assay: Inhibition of CLK1/4 in human T24 cells assessed as down regulation of EGFR expression at 5 uM after 3 days by Western blot analysis relative to control; format: cell-based; method in brief: as §1
[8] = molecular target: T1, Dual specificity protein kinase CLK1/CLK4; assay: Inhibition of CLK1/4 in human MDA-MB-231 cells assessed as down regulation of EGFR expression after 3 days by Western blot analysis; format: cell-based; method in brief: as §1
[9] = system: T-24; assay: Down regulation of PARP1 expression in human T24 cells at 1.25 to 10 uM after 3 days by Western blot analysis; format: functional, cell-based; method in brief: as §1
[10] = molecular target: T2, Dual specificity tyrosine-phosphorylation-regulated kinase 1B (Homo sapiens, UniProt Q9Y463); assay: Inhibition of full length recombinant GST-tagged human DYRK1B expressed in baculovirus using KKISGRLSPIMTEQ-NH2 as substrate at 1 uM after 15 mins
Target sequence in this assay (Q9Y463 whole entry, looked up): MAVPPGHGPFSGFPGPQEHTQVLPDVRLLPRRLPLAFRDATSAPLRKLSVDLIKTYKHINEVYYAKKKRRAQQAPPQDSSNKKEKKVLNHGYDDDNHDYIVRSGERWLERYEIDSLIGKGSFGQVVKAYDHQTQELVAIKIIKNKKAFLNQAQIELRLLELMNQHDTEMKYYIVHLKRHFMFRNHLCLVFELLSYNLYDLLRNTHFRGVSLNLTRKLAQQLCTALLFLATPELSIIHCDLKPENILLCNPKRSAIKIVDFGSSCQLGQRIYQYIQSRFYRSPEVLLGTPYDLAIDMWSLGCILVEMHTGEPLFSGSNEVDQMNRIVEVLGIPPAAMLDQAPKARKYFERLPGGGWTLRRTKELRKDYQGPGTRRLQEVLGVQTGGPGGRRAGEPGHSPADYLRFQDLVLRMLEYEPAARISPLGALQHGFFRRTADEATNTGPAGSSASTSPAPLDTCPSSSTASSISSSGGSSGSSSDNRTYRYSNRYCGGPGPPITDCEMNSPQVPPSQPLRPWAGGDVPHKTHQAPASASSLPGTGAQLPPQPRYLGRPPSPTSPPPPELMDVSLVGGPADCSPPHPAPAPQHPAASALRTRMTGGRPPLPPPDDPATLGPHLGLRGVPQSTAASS

[11] = molecular target: T1, Dual specificity protein kinase CLK1/CLK4; assay: Inhibition of CLK1/4 in human MDA-MB-231 cells assessed as down regulation of EGFR expression at 20 uM after 3 days by Western blot analysis relative to control; format: cell-based; method in brief: as §1
[12] = species: Homo sapiens; assay: Inhibition of recombinant human casein kinase 2 using RRREDEESDDEE as substrate at 1 uM after 30 mins in presence of [gamma-32P]-ATP by scintillation counting method
[13] = molecular target: T3, Dual specificity protein kinase CLK1 (Homo sapiens, UniProt P49759); assay: Inhibition of recombinant human GST-tagged Clk1 expressed in Escherichia coli at 1 uM using RS repeat substrate peptide after 15 mins in presence of [gamma-32]-ATP
T3 sequence (P49759 whole entry, looked up): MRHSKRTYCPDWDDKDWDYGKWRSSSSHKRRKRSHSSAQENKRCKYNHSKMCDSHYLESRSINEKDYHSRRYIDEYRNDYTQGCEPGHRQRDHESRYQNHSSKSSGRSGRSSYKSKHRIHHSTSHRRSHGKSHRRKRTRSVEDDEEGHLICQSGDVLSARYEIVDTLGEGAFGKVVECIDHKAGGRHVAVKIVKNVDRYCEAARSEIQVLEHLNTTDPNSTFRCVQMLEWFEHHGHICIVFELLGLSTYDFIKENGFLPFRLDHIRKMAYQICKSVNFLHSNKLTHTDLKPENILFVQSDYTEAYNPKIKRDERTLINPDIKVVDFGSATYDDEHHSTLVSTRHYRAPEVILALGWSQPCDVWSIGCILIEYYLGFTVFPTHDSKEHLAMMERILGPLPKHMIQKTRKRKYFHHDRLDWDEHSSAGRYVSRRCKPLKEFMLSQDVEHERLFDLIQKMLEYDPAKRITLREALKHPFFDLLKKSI

[14] = system: T-24; assay: Down regulation of CD44 expression in human T24 cells at 1.25 to 10 uM after 3 days by Western blot analysis; format: functional, cell-based; method in brief: as §1
[15] = molecular target: T1, Dual specificity protein kinase CLK1/CLK4; assay: Inhibition of CLK1/4 in human T24 cells assessed as down regulation of HDAC1 expression after 3 days by Western blot analysis; format: cell-based; method in brief: as §1
[16] = molecular target: Dual specificity protein kinase CLK4 (Mus musculus) (UniProt O35493); assay: Inhibition of recombinant GST-tagged mouse CLK4 using GRSRSRSRSRSR as substrate at 1 uM after 30 mins in presence of [gamma-32P]-ATP by scintillation counting method
Chain of Dual specificity protein kinase CLK4 (Mus musculus) (O35493 whole entry, looked up): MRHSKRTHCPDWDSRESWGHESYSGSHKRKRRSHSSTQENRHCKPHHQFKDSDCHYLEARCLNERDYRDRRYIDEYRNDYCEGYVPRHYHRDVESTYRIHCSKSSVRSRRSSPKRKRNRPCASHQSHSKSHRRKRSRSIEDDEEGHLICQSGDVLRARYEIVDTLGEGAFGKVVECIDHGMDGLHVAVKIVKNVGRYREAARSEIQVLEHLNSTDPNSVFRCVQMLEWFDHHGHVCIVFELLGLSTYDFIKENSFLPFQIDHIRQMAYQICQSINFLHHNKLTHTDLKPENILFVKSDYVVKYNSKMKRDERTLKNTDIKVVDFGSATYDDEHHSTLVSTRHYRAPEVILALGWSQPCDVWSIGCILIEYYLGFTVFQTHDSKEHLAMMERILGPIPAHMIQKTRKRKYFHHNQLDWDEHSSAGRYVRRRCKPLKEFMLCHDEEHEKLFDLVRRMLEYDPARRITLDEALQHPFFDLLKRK

[17] = system: THP-1; assay: Cytotoxicity against human THP1 cells assessed as growth inhibition after 5 days by MTT assay; format: functional; settings: THP-1, 120 h
Method in brief: (§2)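 They were seeded at 5000 cells per well onto compound or DMSO (0.2% final). Plates were kept 5 days at 37 °C in 5% CO2 with no medium change, then read by MTT.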

[18] = molecular target: T1, Dual specificity protein kinase CLK1/CLK4; assay: Inhibition of CLK1/4 in human MDA-MB-231 cells assessed as down regulation of EGFR expression at 10 uM after 3 days by Western blot analysis relative to control; format: cell-based; method in brief: as §1
[19] = system: MDA-MB-231; assay: Cytotoxicity against human MDA-MB-231 cells assessed as growth inhibition after 5 days by MTT assay; format: functional; settings: MDA-MB-231, 120 h; method in brief: as §2
[20] = molecular target: T1, Dual specificity protein kinase CLK1/CLK4; assay: Inhibition of CLK1/4 in human MDA-MB-231 cells assessed as down regulation of S6 kinase expression at 20 uM after 3 days by Western blot analysis relative to control; format: cell-based; method in brief: as §1
[21] = molecular target: Serine/threonine-protein kinase haspin (Homo sapiens) (UniProt Q8TF76); assay: Inhibition of MBP-Haspin (unknown origin) at 1 uM after 10 mins by TR-FRET assay
Chain of Serine/threonine-protein kinase haspin (Homo sapiens) (Q8TF76 whole entry): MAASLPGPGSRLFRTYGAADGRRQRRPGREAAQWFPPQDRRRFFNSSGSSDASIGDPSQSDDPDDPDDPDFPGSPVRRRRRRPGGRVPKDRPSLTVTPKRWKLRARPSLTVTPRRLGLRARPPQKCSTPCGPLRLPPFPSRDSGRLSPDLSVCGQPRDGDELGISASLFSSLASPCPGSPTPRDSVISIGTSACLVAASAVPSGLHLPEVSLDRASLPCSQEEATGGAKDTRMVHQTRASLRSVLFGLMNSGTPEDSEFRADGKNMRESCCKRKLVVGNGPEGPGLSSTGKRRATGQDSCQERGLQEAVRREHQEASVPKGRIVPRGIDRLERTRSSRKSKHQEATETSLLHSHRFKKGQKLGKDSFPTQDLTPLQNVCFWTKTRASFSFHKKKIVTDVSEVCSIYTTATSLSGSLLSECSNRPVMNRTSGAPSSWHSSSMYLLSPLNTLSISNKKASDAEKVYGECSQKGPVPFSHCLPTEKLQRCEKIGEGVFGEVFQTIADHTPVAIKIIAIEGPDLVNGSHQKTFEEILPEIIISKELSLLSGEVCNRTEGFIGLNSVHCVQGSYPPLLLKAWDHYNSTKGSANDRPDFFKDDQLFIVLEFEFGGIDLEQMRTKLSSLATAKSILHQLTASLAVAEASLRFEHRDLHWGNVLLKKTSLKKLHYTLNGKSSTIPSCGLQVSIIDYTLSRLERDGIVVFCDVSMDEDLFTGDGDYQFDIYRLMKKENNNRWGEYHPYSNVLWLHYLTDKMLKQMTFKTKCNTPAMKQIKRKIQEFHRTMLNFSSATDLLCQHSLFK
Method in brief: (§3)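 Tested in a commercial kinase profiling panel at an ATP concentration of 100 μM. Data are the mean of duplicates that differed by less than 7%.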

[22] = molecular target: T1, Dual specificity protein kinase CLK1/CLK4; assay: Inhibition of CLK1/4 in human T24 cells assessed as down regulation of HDAC1 expression at 10 uM after 3 days by Western blot analysis relative to control; format: cell-based; method in brief: as §1
[23] = molecular target: T1, Dual specificity protein kinase CLK1/CLK4; assay: Inhibition of CLK1/4 in human MDA-MB-231 cells assessed as down regulation of S6 kinase expression after 3 days by Western blot analysis; format: cell-based; method in brief: as §1
[24] = molecular target: Dual specificity protein kinase CLK3 (Mus musculus) (UniProt O35492); assay: Inhibition of recombinant GST-tagged mouse CLK3 using GRSRSRSRSRSR as substrate at 1 uM after 30 mins in presence of [gamma-32P]-ATP by scintillation counting method
Chain of Dual specificity protein kinase CLK3 (Mus musculus) (O35492 whole entry): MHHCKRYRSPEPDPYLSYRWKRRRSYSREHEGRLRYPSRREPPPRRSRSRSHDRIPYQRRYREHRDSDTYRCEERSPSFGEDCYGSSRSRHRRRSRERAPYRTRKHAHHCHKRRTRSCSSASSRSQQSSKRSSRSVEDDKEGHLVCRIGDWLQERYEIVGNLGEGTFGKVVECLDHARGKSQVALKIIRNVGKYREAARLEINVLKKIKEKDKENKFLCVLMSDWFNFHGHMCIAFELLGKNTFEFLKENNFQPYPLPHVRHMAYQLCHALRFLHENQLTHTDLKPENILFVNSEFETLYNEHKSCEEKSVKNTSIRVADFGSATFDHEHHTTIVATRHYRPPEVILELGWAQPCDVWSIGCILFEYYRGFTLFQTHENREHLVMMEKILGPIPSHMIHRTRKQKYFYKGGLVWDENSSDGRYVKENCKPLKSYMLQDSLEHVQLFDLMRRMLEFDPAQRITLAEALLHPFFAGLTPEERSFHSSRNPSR

[25] = system: HepG2; assay: Cytotoxicity against human HepG2 cells assessed as growth inhibition after 5 days by MTT assay; format: functional; settings: HepG2, 120 h; method in brief: as §2
[26] = system: T-24; assay: Down regulation of ERK2 expression in human T24 cells at 1.25 to 10 uM after 3 days by Western blot analysis; format: functional, cell-based; method in brief: as §1
[27] = molecular target: SRSF protein kinase 1 (Homo sapiens) (UniProt Q96SB4); assay: Inhibition of SRPK1 (unknown origin) at 1 uM; method in brief: as §3
Chain of SRSF protein kinase 1 (Homo sapiens) (Q96SB4 whole entry): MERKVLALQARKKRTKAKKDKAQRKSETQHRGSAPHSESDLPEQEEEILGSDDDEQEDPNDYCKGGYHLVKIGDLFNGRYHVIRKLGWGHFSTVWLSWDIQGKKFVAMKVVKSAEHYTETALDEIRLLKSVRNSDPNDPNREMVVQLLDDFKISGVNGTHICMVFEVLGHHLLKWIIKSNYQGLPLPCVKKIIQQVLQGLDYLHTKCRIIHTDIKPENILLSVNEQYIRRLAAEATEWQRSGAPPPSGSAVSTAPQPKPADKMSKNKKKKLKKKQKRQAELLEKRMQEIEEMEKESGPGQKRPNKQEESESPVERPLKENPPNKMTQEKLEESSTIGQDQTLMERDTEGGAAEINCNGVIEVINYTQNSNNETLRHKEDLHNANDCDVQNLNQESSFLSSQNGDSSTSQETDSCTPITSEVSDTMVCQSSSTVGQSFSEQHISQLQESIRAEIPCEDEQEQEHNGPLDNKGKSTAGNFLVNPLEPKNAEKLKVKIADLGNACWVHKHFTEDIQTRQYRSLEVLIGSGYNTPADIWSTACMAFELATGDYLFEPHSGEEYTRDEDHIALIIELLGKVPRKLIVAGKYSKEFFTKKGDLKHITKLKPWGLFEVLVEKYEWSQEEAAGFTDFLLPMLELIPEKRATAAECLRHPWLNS

[28] = molecular target: T2, Dual specificity tyrosine-phosphorylation-regulated kinase 1B; assay: Inhibition of full length recombinant GST-tagged human DYRK1B expressed in baculovirus using KKISGRLSPIMTEQ-NH2 as substrate after 15 mins
Target sequence in this assay (Q9Y463 whole entry): as the sequence (Q9Y463 whole entry, looked up) above

[29] = molecular target: T3, Dual specificity protein kinase CLK1; assay: Inhibition of recombinant human GST-tagged Clk1 expressed in Escherichia coli at 100 nM using RS repeat substrate peptide after 15 mins in presence of [gamma-32]-ATP
[30] = molecular target: Dual specificity protein kinase CLK4 (Mus musculus, UniProt O35493); assay: Inhibition of recombinant GST-tagged mouse CLK4 using GRSRSRSRSRSR as substrate after 30 mins in presence of [gamma-32P]-ATP by scintillation counting method
Chain of Dual specificity protein kinase CLK4 (O35493 whole entry): as the sequence (O35493 whole entry, looked up) above

[31] = system: T-24; assay: Cytotoxicity against human T24 cells assessed as growth inhibition after 5 days by MTT assay; format: functional; settings: T-24, 120 h; method in brief: as §2
[32] = molecular target: T1, Dual specificity protein kinase CLK1/CLK4; assay: Inhibition of CLK1/4 in human T24 cells assessed as down regulation of EGFR expression at 10 uM after 3 days by Western blot analysis relative to control; format: cell-based; method in brief: as §1

In the case of `COc1ccc2sc(C(=O)N(C)Cc3cccc(F)c3)cc2c1`, the inhibition [1] is reported as 33.1%, the Activity [2] is reported as “inactive” and the inhibition [3] is reported as 47.5%. The Activity [4] was “inactive”, the IC50 [5] was 19.1 nM and the inhibition [6] was 48.3%. For the same molecule, the inhibition [7] was 52.6%, the IC50 [8] was 4200 nM and the Activity [9] was “inactive”. For the same molecule, the inhibition [10] was 77%, the inhibition [11] was 56.2% and the inhibition [12] was 1.4%. For the same molecule, the inhibition [13] was 92%, the Activity [14] was “inactive” and the IC50 [15] was 9500 nM. The inhibition [15] was “Dose-dependent effect”, the inhibition [16] was 101% and the GI50 [17] was 27200 nM. The inhibition [18] was 54.1%, the GI50 [19] was 9600 nM and the inhibition [20] was 41.4%. The inhibition [21] was 12%, the inhibition [22] was 50.2% and the IC50 [23] was over 20000 nM. For the same molecule, the inhibition [24] was 58%, the GI50 [25] was 2800 nM and the Activity [26] was “inactive”. For the same molecule, the inhibition [27] was 2%, the IC50 [28] was 206 nM and the inhibition [29] was 80%. For the same molecule, the IC50 [30] was 2.3 nM, the GI50 [31] was 600 nM and the inhibition [32] was 59.7%.
